Compound activity as filed in PubChem.
Sampled rows, rich in hits. Any-hit rate of the full collection: about 5.6%.
XBP1 UPR activ: activators of adaptive arm of unfolded protein response (XBP1); CHO-XBP1 luciferase reporter, IRE1-XBP1 UPR activation, luminescence; percent of tunicamycin response, DMSO as zero; activation, % at 20 µM; actives 0.33% (n = 330,000);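 active = versus positive control, 20 µM dose yields 30% or more activation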;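 note: 100% = tunicamycin at 10 µg/mL and 0% = DMSO only wells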
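Material: CHO-XBP1 cells stably carrying IRE1-XBP1-driven luciferase reporter | Medium: F12 with 10% serum | Compound dosing: 20 µM single concentration, DMSO 1% | Incubation: Overnight seeding at 37 °C, 6 h compound treatment at 37 °C | Detection: Steady-Glo luminescence read | Read-out basis: % activation of reporter signal versus tunicamycin and DMSO controls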
UPR CHOP act: apoptotic UPR (CHOP) activation; CHO-CHOP luciferase reporter, luminescence; percent of tunicamycin response over DMSO baseline; activation, % at 10 µM; actives 0.34% (n = 330,000);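 active = at 10 µM dose, activation of 40% or more, normalized to positive control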;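 note: 100% = tunicamycin at 10 µg/mL and 0% = DMSO alone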
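Test system: CHO CHOP reporter cells. Input: 500 CHO-CHOP cells per well. Medium: F12 with 10% FBS. Technique: luciferase luminescence. Measure: percent activation relative to tunicamycin control. Dosing: 10 µM compound, 0.5% DMSO. Timing: 16-18 h cell attachment, then 6 h compound exposure, 37 °C.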
aDG glyco act: increases alpha dystroglycan glycosylation. Pro5-aDG cells, alpha-DG glycosylation AlphaScreen (IIH6); 0% Pro5, 100% B10-LARGE cell signal. activation, % at 10 µM. actives 0.22% (n = 360,000);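 active = activation of at least 8% versus controls, or a plate z-score of at least 8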;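 note: Pro5 are CHO cells carrying HIG-tagged alpha-DG that lacks glycosylation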
NR3A LBD binder: modulates the human NR3A ligand-binding domain. NR3A LBD differential scanning fluorimetry, Tm shift; 0% = protein alone, 100% = glycine-bound protein. Tm shift relative to glycine control, % at 25 µM. actives 2.5% (n = 340,000). AID 1259313;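 active = melting temperature shift of at least 10% of the positive control shift, at one fixed dose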
MPTP inh: permeability transition pore inhibition; isolated mouse mitochondria, Ca2+ swelling absorbance, 30 min; inhibition, % at 10 µM; actives 1.4% (n = 360,000); AID 602449;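 active = inhibition of 50% or more, scaled per plate between neutral and stimulator controls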;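 note: 0% = DMSO wells given calcium and 100% = 1 mM EGTA wells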
CHOP inhibitor: CHOP inhibition in unfolded protein response; AID 2732; inhibition, % at 10 µM; CHO-K1 CHOP-promoter luciferase, tunicamycin-induced, 15-18 h; actives 3.8% (n = 220,000);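 active = compounds that reduced the stress-induced luciferase reporter signal by more than about 70% of percent inhibition, limit read from the data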;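 note: 0% = tunicamycin plus vehicle and 100% = wells without tunicamycin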
* = called active by the depositor; . = not tested or not shown.

SMILES	XBP1 UPR activ	UPR CHOP act	aDG glyco act	NR3A LBD binder	MPTP inh	CHOP inhibitor
O=C(NNC(=S)NC(=O)c1cccs1)c1ccc(NC(=O)c2ccccc2)cc1	1	1	1	23*	9	49
COc1cccc(Nc2ncnc3ccc(Br)cc23)c1	.	.	0	.	3	.
O=C(Nc1ccc(Oc2cccnc2)cc1)C1CCCCN1Cc1ccc(CO)o1 (centres undefined)	-4	1	0	10*	-1	.
Fc1ccc(-c2cc(C(F)(F)F)nc(NCC3CCCO3)n2)cc1 (centres undefined)	-1	1	1	-1	0	84*
O=C(O)c1cccc(CSc2nnc(COc3ccccc3)o2)c1	-5	-2	0	11*	-1	52
COc1cc(/C=c2\sc3nc(-c4ccncc4)nn3c2=O)ccc1OC(C)=O	.	.	.	.	.	107*
Cc1cccc(C)c1NC(=O)CN(C)C(=O)c1ccc(NS(=O)(=O)c2ccc3[nH]c(=O)[nH]c3c2)cc1	-4	1	0	13*	-1	.
NCC1OC(O[C@@H]2[C@H](O)C(OC3C(O)C(N)CC(N)C3OC3OC(CO)C(O)C(O)C3N)O[C@@H]2CO)C(N)C(O)C1O (some centres undefined)	.	.	.	.	.	-3
CCOc1ccc(NC(=O)C(CC)NC(=O)c2ccccc2CO)cc1 (centres undefined)	-2	-1	0	0	-2	76*
O=c1[nH]c(/C=C/c2ccccn2)nc2ccccc12	-4	2	0	3	0	.
NC(=O)c1ncn([C@@H]2O[C@H](CNCc3cccc4c3sc3ccccc34)[C@@H](O)[C@H]2O)n1	.	.	0	2	-1	.
CCC/C=N/Nc1nc2ccccc2s1	5	4	0	-2	4	-26
O=C(Nc1cccc(S(=O)(=O)N2CCCCC2)c1)C1CCCC1	-3	1	0	22*	1	.
O=C(c1ccc(CSc2nc3ccncc3[nH]2)cc1)N1CCCCC1	-3	2	0	0	1	12
O=C(Cn1c(=O)oc2cc(S(=O)(=O)N3CCOCC3)ccc21)N1CCc2ccccc2C1	-4	1	0	-2	1	9
COc1ccc([N+](=O)[O-])cc1NC(=O)C1CCCCC1C(=O)O (centres undefined)	-2	0	0	18*	2	21
COc1ccc([C@H]2CC(=O)C=C(c3cc4ccccc4c4ccccc34)C2)cc1	-2	3	0	0	1	.
Cc1ccc(Cl)cc1N1CCN(C(=O)Cc2csc(Nc3nc(=S)[nH]c4ccccc34)n2)CC1	14	6	0	-2	0	84*
COc1ccccc1NC(=O)c1ccc(Br)c(S(=O)(=O)N2CCCC2)c1	-2	1	0	5	-1	.
COc1ccc(CC(=O)Nc2nc(-c3cccc([N+](=O)[O-])c3)cs2)cc1	-2	0	0	0	2	80*
COc1ccc(Cc2nnc(N/N=C/c3ccc(O)cc3)[nH]c2=O)cc1OC	-1	-1	3	-1	-1	84*
C[C@@H](c1ccccc1)N1C[C@@H](COCc2ccccc2)Oc2cc(N3CC[C@@H](N(C)C)C3)ccc2S1(=O)=O	.	.	1	.	1	.
Cn1cnnc1SCCNS(=O)(=O)c1cccc([N+](=O)[O-])c1	-2	1	0	1	1	.
CCOC(=O)c1[nH]c(C)c(C(=O)OCC(=O)N2CC(=O)Nc3ccccc32)c1C	-2	2	0	-4	-11	11
Cc1oc(-c2cccc3ccccc23)nc1CN1CCN(c2ncnc3ccccc23)CC1	2	0	3	-3	6	82*
SMILES	XBP1 UPR activ	UPR CHOP act	aDG glyco act	NR3A LBD binder	MPTP inh	CHOP inhibitor
Cc1ccc(-c2nnc(SCC(=O)NCC3CCCO3)nc2-c2ccc(C)cc2)cc1 (centres undefined)	2	-1	0	-1	0	.
CCOc1ccc(Nc2nnc(SCc3nc4ccccc4c(=O)[nH]3)s2)cc1	3	1	0	1	2	96*
CCN(CC)c1nc(OCCNC(=O)Nc2ccccc2)nc(N(CC)CC)n1	-4	-1	1	-21	4	90*
COc1ccc(N2CCN(S(=O)(=O)CCNC(=O)C3CC3)CC2)cc1	2	1	0	13*	-3	.
CC1=NN(c2ccccc2)C(=O)/C1=C/c1ccc[nH]1	6	5	0	17*	0	-5
O=C(COC(=O)CCSc1ccccc1Cl)Nc1ccc(F)cc1F	-5	1	0	-12	1	72*
CCc1cc(CNC(=O)c2ccc(OC3CCN(C(C)=O)CC3)c(OC)c2)on1	-2	2	0	0	1	.
CCCC[n+]1c2ccccc2cc2ccccc21	1	2	0	22*	-3	.
CCn1c(=O)[nH]c2cc(C(=O)Nc3cc(C)cc(C)c3)ccc2c1=O	2	1	0	-5	2	89*
CCc1nnc(NS(=O)(=O)c2ccc(NC(=O)c3ccccc3OC)cc2)s1	-3	-1	0	1	0	.
COC(=O)c1cc(Br)c(=O)n(Cc2ccc3c(c2)OCO3)c1	-6	1	0	0	0	-2
CC(=O)Nc1cc(-c2ccc(F)cc2)cn2c(-c3ccc(S(C)(=O)=O)cc3)cnc12	.	.	0	.	-1	.
O=C(N/N=C/c1ccc(O)cc1)c1ccc(NC(=O)c2ccccc2Br)cc1	-1	1	0	18*	0	-20
COc1ccc(N(C)C(=O)c2cnc(N3CCN(c4ncccn4)CC3)c3ccccc23)cc1	1	-3	0	769*	0	3
O=C(CSc1nnc(COc2ccc(Cl)cc2)o1)N(c1ccccc1)C1CCS(=O)(=O)C1 (centres undefined)	.	.	0	.	0	.
CCOc1ccccc1C(=O)NN1C(=O)C2CCCCC2C1=O (centres undefined)	0	1	0	23*	1	-5
O=C(Cn1cnc2c(cnn2-c2ccc(Cl)cc2)c1=O)N1CCN(c2ccccc2)CC1	0	1	0	-1	4	91*
COc1ccc2nc(-n3c(O)c(C4=c5ccccc5=NC4=O)[nH]c3=S)sc2c1	.	.	0	17*	10	103*
Cc1cc(/C=N/NC(N)=S)c(C)n1-c1ccc(Cl)c(Cl)c1	23	5	-1	-1	12	27
O=C(Cn1c(=O)n(Cc2ccccc2)c(=O)c2ccccc21)NCc1ccco1	-1	0	0	-1	0	11
